tested on: not listed separately; experiment: Cytotoxicity against African green monkey Vero B cells assessed as decrease in cell viability by MTS/PMS assay; type: cell-based; conditions: chlorocebus sabaeus
Method in brief: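 Vero B cells (African green monkey kidney, ECACC) were incubated for 7 days with serial compound dilutions without virus. Toxicity was quantified by the MTS/PMS method, and CC50 is the compound concentration giving 50% cytotoxicity.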

Row | SMILES | CC50
1 | Cc1ccc(Nc2nc(Cl)nc3ccccc23)c(Br)c1 | > 144 µM
2 | Cc1ccc(Nc2nc(Cl)nc3[nH]cnc23)c(-c2cc(C)n[nH]2)c1 | > 147 µM
3 | COc1ccc(Cn2cnc3c(Cl)nc(Cl)nc32)cc1 | 32.4 µM
4 | Cc1ccc(Nc2nc(Nc3ccc(F)cc3)nc3ccccc23)c(-c2cc(C)n[nH]2)c1 | 8.7 µM
5 | Cc1ccc(Nc2nc(Cl)nc3ccccc23)c(-c2cc(C)n[nH]2)c1 | 97 µM
6 | COc1ccc(Cn2cnc3c(Nc4ccc(C)cc4-c4cc(C)n[nH]4)nc(Cl)nc32)cc1 | > 109 µM
7 | Cc1ccc(Nc2nc(Cl)nc3[nH]cnc23)c(Br)c1 | > 148 µM
8 | COc1ccc(Cn2cnc3nc(Cl)nc(Cl)c32)cc1 | 12.3 µM
9 | Cc1ccc(Nc2nc(Nc3ccc(C)cc3-c3cc(C)n[nH]3)c3ccccc3n2)cc1 | 5.8 µM
10 | COc1ccc(Cn2cnc3c(Nc4ccc(C)cc4Br)nc(Cl)nc32)cc1 | > 109 µM

tested on: not listed separately; experiment: Cytotoxicity against African green monkey Vero B cells assessed as decrease in cell viability by microscopic method; type: cell-based; conditions: chlorocebus sabaeus
Method in brief: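 Uninfected Vero B cells were exposed for 7 days to serial compound dilutions. Wells were inspected microscopically for changes in host cell morphology, and CC50 was calculated from the microscopic scoring data.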

Row | SMILES | CC50
11 | Cc1ccc(Nc2nc(Cl)nc3ccccc23)c(Br)c1 | 32 µM
12 | COc1ccc(Cn2cnc3c(Nc4ccc(C)cc4-c4cc(C)n[nH]4)nc(Cl)nc32)cc1 | 10 µM
13 | COc1ccc(Cn2cnc3c(Nc4ccc(C)cc4Br)nc(Cl)nc32)cc1 | 63 µM

tested on: dengue virus type 2; experiment: Antiviral activity against Dengue virus serotype 2 by human cell-based assay; type: functional; conditions: not given

Row | EC50 | SMILES
14 | 0.119 µM | Clc1ccc(-c2ccc(-c3nc(NCc4cccnc4)c4ccccc4n3)s2)cc1

tested on: not listed separately; experiment: Inhibition of Dengue virus serotype 2 N-terminal His6-tagged NS5 RdRp activity expressed in baculovirus expression system using poly(C)/5'-biotinylated oligo (G)20 as template/primer assessed as inhibition of [3H]GTP incorporation after 20 mins by scintillation proximity assay; design: species or system dengue virus type 2; conditions: not given

Row | IC50 | SMILES
15 | 0.7 µM | O=C(O)c1ccccc1NS(=O)(=O)c1cccc(-c2cnn(Cc3ccccc3)c2)c1

tested on: not listed separately; experiment: Selectivity index, ratio of CC50 for African green monkey Vero B cells to EC50 for Dengue virus serotype 2 infected in African green monkey Vero B cells; type: toxicity; conditions: read-out: Ratio CC50/EC50
Method in brief: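 In a CPE-reduction assay, DENV-2 in Vero B cells was run over 7 days with serial compound dilutions, with and without virus. EC50 (inhibition of virus-induced CPE) and CC50 come from microscopic scoring, with MTS/PMS also used for toxicity. The index is CC50/EC50.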

Row | SMILES | selectivity ratio
16 | Cc1ccc(Nc2nc(Cl)nc3ccccc23)c(Br)c1 | 13
17 | Cc1ccc(Nc2nc(Cl)nc3[nH]cnc23)c(-c2cc(C)n[nH]2)c1 | 5
18 | COc1ccc(Cn2cnc3c(Cl)nc(Cl)nc32)cc1 | 2
19 | Cc1ccc(Nc2nc(Nc3ccc(F)cc3)nc3ccccc23)c(-c2cc(C)n[nH]2)c1 | 1
20 | Cc1ccc(Nc2nc(Cl)nc3ccccc23)c(-c2cc(C)n[nH]2)c1 | 11
21 | COc1ccc(Cn2cnc3c(Nc4ccc(C)cc4-c4cc(C)n[nH]4)nc(Cl)nc32)cc1 | 58
22 | Cc1ccc(Nc2nc(Cl)nc3[nH]cnc23)c(Br)c1 | 4
23 | COc1ccc(Cn2cnc3nc(Cl)nc(Cl)c32)cc1 | 1
24 | Cc1ccc(Nc2nc(Nc3ccc(C)cc3-c3cc(C)n[nH]3)c3ccccc3n2)cc1 | 2
25 | COc1ccc(Cn2cnc3c(Nc4ccc(C)cc4Br)nc(Cl)nc32)cc1 | 15

tested on: dengue virus type 2; experiment: Antiviral activity against Dengue virus serotype 2 infected in African green monkey Vero B cells assessed as inhibition of viral RNA replication after 4 days by RT-qPCR method; type: functional; conditions: 96 h, read-out: ED50 (the source's name)

Row | SMILES | EC50
26 | Cc1ccc(Nc2nc(Cl)nc3ccccc23)c(Br)c1 | 10.9 µM
27 | Cc1ccc(Nc2nc(Cl)nc3[nH]cnc23)c(-c2cc(C)n[nH]2)c1 | 28.9 µM
28 | COc1ccc(Cn2cnc3c(Cl)nc(Cl)nc32)cc1 | 17.6 µM
29 | Cc1ccc(Nc2nc(Cl)nc3ccccc23)c(-c2cc(C)n[nH]2)c1 | 9.2 µM
30 | Cc1ccc(Nc2nc(Cl)nc3[nH]cnc23)c(Br)c1 | 33.5 µM
31 | COc1ccc(Cn2cnc3nc(Cl)nc(Cl)c32)cc1 | 9.9 µM

The remaining lines, values ahead:

Row | EC50 | SMILES
32 | 6.7 µM | Cc1ccc(Nc2nc(Nc3ccc(F)cc3)nc3ccccc23)c(-c2cc(C)n[nH]2)c1
33 | 1.9 µM | COc1ccc(Cn2cnc3c(Nc4ccc(C)cc4-c4cc(C)n[nH]4)nc(Cl)nc32)cc1
34 | 2.6 µM | Cc1ccc(Nc2nc(Nc3ccc(C)cc3-c3cc(C)n[nH]3)c3ccccc3n2)cc1
35 | 7.2 µM | COc1ccc(Cn2cnc3c(Nc4ccc(C)cc4Br)nc(Cl)nc32)cc1
